Source: PubChem
In the library only some 4.3% were active in any assay of this set; here they are far more common.
PREPL inh = inhibitors of human prolyl oligopeptidase-like enzyme PREPL; Q4J6C6; recombinant PREPL, fluorescence polarization activity-based probe; inhibition, % at 5.96 µM; 320,000 compounds, 0.68% hits; AID 2751
Rin1-Abl PPI inh = inhibitors of human Rin1-Abl protein interaction | P00519+Q13671 | TR-FRET Rin1/Abl binding, biochemical | inhibition, % at 7.35 µM | 360,000 compounds, 0.4% hits | AID 588664; in the data active = inhibition above about 5%, passing the limit was not always enough
UBC13 polyUb = blocks human UBC13 polyubiquitin chain formation; P61088; TR-FRET; inhibition, % at 20 µM; 330,000 compounds, 0.47% hits; in the data active = inhibition above about 45%, passing the limit was not always enough
Target sequence (P61088 whole entry, looked up): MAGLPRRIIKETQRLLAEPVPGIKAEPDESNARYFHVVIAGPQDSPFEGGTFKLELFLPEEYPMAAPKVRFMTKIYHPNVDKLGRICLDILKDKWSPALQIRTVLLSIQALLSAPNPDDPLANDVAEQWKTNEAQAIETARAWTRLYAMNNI
RBBP9 inh = inhibitors of human serine hydrolase RBBP9 | O75884 | AID 1515 | 220,000 compounds, 0.2% hits | inhibition, % at 7.94 µM | recombinant RBBP9, FP-Rh probe fluorescence polarization;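 active = inhibition above the campaign mean of all tested compounds plus 3 SD, cut at about 14% in these data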
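System: RBBP9 protein / Quantity: 2.5 µM RBBP9 dispensing solution, before mixing / Also added: Serine-hydrolase probe FP-Rh, 375 nM pre-mixing / Dosing: 7.94 µM single dose, 0.794% DMSO / Timing: enzyme-compound preincubation 30 min, then probe labeling 45 min, 25 °C / Signal: FP readout at 525/598 nm / Controls: DMSO-treated enzyme wells and wells lacking RBBP9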
ALR H2O2 inh = human ALR oxidase inhibition via reduced H2O2 | P55789 | purified ALR, DTT oxidation, H2O2 HRP-luminol luminescence | inhibition, % (no concentration beside the values) | 290,000 compounds, 3.8% hits | AID 485317;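 active = mean replicate inhibition above about 79%, with every replicate also reaching it, limit read from the data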
Target sequence (P55789 whole entry, looked up): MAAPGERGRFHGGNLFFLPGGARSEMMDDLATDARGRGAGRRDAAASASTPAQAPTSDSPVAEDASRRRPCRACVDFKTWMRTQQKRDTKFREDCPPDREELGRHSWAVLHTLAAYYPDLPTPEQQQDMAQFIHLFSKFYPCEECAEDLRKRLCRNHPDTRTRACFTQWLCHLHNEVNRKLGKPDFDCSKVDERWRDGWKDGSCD
UBC9 SUMO inh = blocks human SUMOylation mediated by UBC9. P63279. HTRF SUMOylation assay, SAE1/SAE2 + UBC9, in vitro. inhibition, % at 35 µM. 290,000 compounds, 0.36% hits. AID 2006; in the data active = inhibition above about 50%, passing the limit was not always enough
Target sequence (P63279 whole entry, looked up): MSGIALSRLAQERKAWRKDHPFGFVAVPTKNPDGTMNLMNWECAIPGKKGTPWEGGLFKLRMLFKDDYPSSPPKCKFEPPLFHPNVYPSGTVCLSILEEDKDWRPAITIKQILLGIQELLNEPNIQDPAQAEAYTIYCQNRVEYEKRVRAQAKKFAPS
PREPL inh cf = human PREPL inhibition, confirmation | shares compounds with PREPL inh | recombinant PREPL, fluorescence polarization activity probe | inhibition, % at 5.96 µM | 2,000 compounds, 67% hits | AID 2803
Casp3 UBC13 ctr = inhibits human caspase-3 in UBC13 counter-screen; Recombinant caspase-3, Caspase-Glo 3/7 luminescence, 60 min; inhibition, % at 20 µM; shares compounds with UBC13 polyUb; 1,400 compounds, 4% hits; AID 488856;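 active = mean inhibition across replicates above about 26%, limit read from the data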
UBC13 confirm = confirmation of human UBC13 polyubiquitin inhibitors | shares compounds with UBC13 polyUb | UBC13 polyubiquitination, TR-FRET, biochemical | inhibition, % at 10 µM | 1,400 compounds, 68% hits | AID 488859; in the data active = inhibition above about 45%
A number is an active result; 0 = inactive; - = no result shown. Cut-off read from the data, not from the text of the source, unless noted: active = inhibition above about 43%; inactive = the rest.

SMILES	PREPL inh	Rin1-Abl PPI inh	UBC13 polyUb	RBBP9 inh	ALR H2O2 inh	UBC9 SUMO inh	PREPL inh cf	Casp3 UBC13 ctr	UBC13 confirm
CC(C)NC(=S)N(CCc1ccncc1)C(C)C	0	0	0	0	-	0	-	-	-
C#CCOCCOCCOCCNc1nc(N2CCN(C(=O)[C@H](CCCCN)n3cc([C@@H](N)C(C)CC)nn3)CC2)nc(N2CCN(C(=O)[C@H](Cc3cc4ccccc4[nH]3)n3cc([C@@H](N)CC(C)C)nn3)CC2)n1 (some centres undefined)	58	0	100	0	0	0	58	0	116
C#CCOCCOCCOCCNc1nc(N2CCN(C(=O)[C@H]([C@@H](C)CC)n3cc([C@@H](N)Cc4ccc(O)cc4)nn3)CC2)nc(N2CCN(C(=O)[C@H](Cc3ccc(O)cc3)n3cc([C@@H](N)CC(C)C)nn3)CC2)n1	0	0	45	0	0	0	-	0	0
Cc1cc(C)n2c(Nc3ccc4c(c3)OCCO4)c(-c3ccc(C)o3)nc2n1	0	0	0	0	-	0	-	-	-
COc1ccc(CNC(=S)Nc2ccccc2)cc1	0	0	0	-	0	0	-	-	-
O=C(CN1C(=O)S/C(=C\c2ccccc2)C1=O)NCCCn1ccnc1	0	0	0	-	0	0	-	-	-
O=C(Nc1cccc(S(=O)(=O)N2CCCCC2)c1)c1ccc(S(=O)(=O)C(F)F)cc1	0	0	0	0	0	0	-	-	-
O=c1cc(-c2ccccc2)oc2ccccc12	0	0	0	-	-	-	-	-	-
Nc1nc(Nc2ccccc2)nc(NCc2ccco2)c1[N+](=O)[O-]	0	0	0	0	0	0	-	-	-
O=C(NNC(=O)c1cccs1)c1ccc(Cl)c(Cl)c1	0	0	0	0	0	0	-	-	-
O=C(O)c1cc(NCc2ccccc2C(F)(F)F)ccc1N1CCOCC1	0	0	0	0	0	0	-	-	-
C#CCOCCOCCOCCNc1nc(N2CCN(C(=O)C(Cc3ccc(O)cc3)n3cc(C(N)CC(C)C)nn3)CC2)nc(N2CCN(C(=O)C(Cc3cc4ccccc4[nH]3)n3cc(C(N)Cc4ccc(O)cc4)nn3)CC2)n1 (centres undefined)	52	-	78	0	0	0	51	0	59
CCC[C@@H](CN1CCC[C@H]1CN1C(N)=NC[C@H]1C(C)C)N1C[C@@H]([C@H](C)CC)N(CCCC2CCCC2)C1=N	59	0	53	-	-	-	54	0	0
O=C(NC1CC1)c1cccc(NC(=O)C2CCN(S(=O)(=O)c3ccccc3C(F)(F)F)CC2)c1	-	0	-	-	-	-	-	-	-
COc1cc2nc(Nc3ccc(C)c(Cl)c3)nc(N)c2cc1OC	72	0	111	-	0	0	66	25	121
C#CCOCCOCCOCCNc1nc(N2CCN(C(=O)CCCCCCCCCCNC(=O)Cn3cc(C[C@@H](C)O)nn3)CC2)nc(N2CCN(C(=O)CCCCCCCCCCNC(=O)[C@H](CCCN=C(N)N)n3cc(C[C@@H](C)CC)nn3)CC2)n1	48	13	124	-	0	-	0	0	119
O=C(Nc1ccc(-c2n[nH]c(=S)o2)cc1)c1ccccc1Cl	0	0	0	-	0	0	-	-	-
O=C(O)c1ccc(N/N=C/c2cc3c(cc2[N+](=O)[O-])OCO3)cc1	0	0	0	0	-	0	-	-	-
C#CCOCCOCCOCCNc1nc(N2CCN(C(=O)CCCCCCCCCCNC(=O)[C@H]([C@@H](C)CC)n3cc(CCCCN=C(N)N)nn3)CC2)nc(N2CCN(C(=O)CCCCCCCCCCNC(=O)[C@H](CCCCN)n3cc(C)nn3)CC2)n1	45	-	124	-	0	-	55	0	127
CCC[C@@H](CN1CCC[C@H]1CN1C(N)=NC[C@H]1CC(C)C)N1C[C@@H]([C@H](C)CC)N(CCCC2CCCC2)C1=N	46	0	78	-	-	-	45	0	83
O=C(NCCC(=O)N1CCC2(CC1)NCCc1[nH]cnc12)c1cccc(Cl)c1	0	0	0	-	0	-	-	-	-
COc1ccc(CCNC(=O)c2cc(-c3ccc(C)c(C)c3O)n[nH]2)cc1OC	0	0	0	0	0	0	-	-	-
C#CCOCCOCCOCCNc1nc(N2CCN(C(=O)CCCCCCCCCCNC(=O)[C@H]([C@@H](C)CC)n3cc(CCCCCN)nn3)CC2)nc(N2CCN(C(=O)CCCCCCCCCCNC(=O)[C@H](CO)n3cc(CCCCCN)nn3)CC2)n1	50	0	120	-	0	-	51	0	124
O=C(O)COc1ccccc1/C=N/NC(=O)CSc1nc2ccccc2n1Cc1ccccc1Cl	0	0	0	0	0	0	-	-	-
C#CCOCCOCCOCCNc1nc(N2CCN(C(=O)CCCCCCCCCCNC(=O)Cn3cc(CCCCCN)nn3)CC2)nc(N2CCN(C(=O)CCCCCCCCCCNC(=O)Cn3cc(CCCCCN)nn3)CC2)n1	64	13	118	-	0	-	62	0	121
SMILES	PREPL inh	Rin1-Abl PPI inh	UBC13 polyUb	RBBP9 inh	ALR H2O2 inh	UBC9 SUMO inh	PREPL inh cf	Casp3 UBC13 ctr	UBC13 confirm
CC[C@@H](C)[C@@H]1CN([C@@H](CN2CCC[C@H]2CN2C(N)=NC[C@H]2C(C)C)C(C)C)C(=N)N1CCCC1CCCC1	54	0	53	-	0	-	50	0	56
C#CCOCCOCCOCCNc1nc(N2CCN(C(=O)CCCCCCCCCCNC(=O)[C@H]([C@@H](C)CC)n3cc(CCCCCN)nn3)CC2)nc(N2CCN(C(=O)CCCCCCCCCCNC(=O)[C@H]([C@@H](C)CC)n3cc(CCCCN=C(N)N)nn3)CC2)n1	63	0	125	-	0	-	57	0	128
O=C(C[n+]1ccc(CCSc2ccc(F)cc2)cc1)c1ccccc1	53	0	72	0	0	0	44	0	124
Cc1cccc(-n2c(N)cc(=O)nc2SCC(=O)Nc2nnc(CC(C)C)s2)c1	-	-	0	0	-	0	-	-	-
CCNC(=S)NNC(=O)c1ccccc1Cl	0	0	0	0	-	0	-	-	-
C#CCOCCOCCOCCNc1nc(N2CCN(C(=O)CCCCCCCCCCNC(=O)Cn3cc(CCCCCN)nn3)CC2)nc(N2CCN(C(=O)CCCCCCCCCCNC(=O)[C@@H](CCC(=O)O)n3cc(CCCCCN)nn3)CC2)n1	44	0	96	-	0	-	0	0	79
CCOC(=O)c1c(C)c2c(n1C)CCC/C2=N\O	0	0	79	0	-	0	-	0	94
Nc1ccc2nc(-c3cccc(-c4nc5ccc(N)cc5[nH]4)n3)[nH]c2c1	56	0	100	-	99	0	0	0	114
